Laboratory results as given in the RNAGym collection of RNA variant scans (doi:10.1126/science.aae0568).
Variants at the floor of the assay were thinned out.

B1: tRNA (parent)
chain: GUUCCGUUGGCGUAAUGGUAACGCGUCUCCCUCCUAAGGAGAAGACUGCGGGUUCGAGUCCCGUACGGAACG

Variants of: B1
Assay: yeast fitness relative to wild type (ratio to wild type); higher = fitter; tRNA-Arg(CCU), competitive growth, 37 C, YPD
Procedure, shortened: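 Amplicons of the tRNA-Arg(CCU) gene were sequenced, 100-nucleotide paired-end, from the start population and from each end population of a pooled yeast competition. The competition, in six parallel replicates, lasted 24 hours in YPD at 37°C. Fitness relative to wild type was calculated from changes in genotype frequencies. Genotypes had to have ≥ 100 starting reads, and estimates < 0.5 were set to 0.5.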

Variant	yeast fitness
GAUCCGUUGGGGUAAUGGUAACGCGUCUCCCUCCUAAGGAGAAGACUGCGAGUUCGAGUUCCGUACGGAACG	≤ 0.5
GAUCCGUUGGCGUAAUGGUAACGCGUCUCCCUGCUAAGGAGAAGACUGCGGGUUCGAGUCCCGUACGGAACG	0.714
GAUCCGUUGGCGUAAUGGUAACGCGUCUCCCUCGUAAGGAGAAGACUGCGGGUUCGAGUCCCGCACGGAACG	≤ 0.5
GAUCCGUUGGCGUAAUGGUAACGCAUCUCCCUCCUAAGGAGAAGACUGCGGGUUCGAGUCCCGUACGAAACG	0.64
GAUCCGUUGGCGUAAUGGUAACGCGUCUCCCUGCUUAGGAGAAAACUGCGGGUUCGAGCCCCGUACGGAACG	0.554
GAUCCGUUGGCGUAAUGGUAACGGGUCUCCUUGCUAAGGAGCUGACUGCGGGUUCGAGUCCCGUACGGAACG	0.651
GAUCCCUUGGCGUCAUGGUAACGCGUCUCCCUCCUAAGGAGAAGACUGCGGGUUCGAGUCCCGUACGGAACG	≤ 0.5
GAUCCGUUCGCGAAGUGGUAACGCGUCUCCCUACUAUGGAGAAGACUGCCGGUUCGAGUCUCGUACGGUACG	≤ 0.5
GAUCCGUUGGCGUAAUGGUAACGCGUCUCCCUCAUAAGGAGAAGACGGGGGGUUCGAGUGCCGUACGGAACG	≤ 0.5
GAUCGGUUGGCGUAGUGGUAACGCGUCUCCCUCCUAAGGAGAAGACUGCGGGUUCGAGUCCCGUACGGAACG	0.575
GAUCAGUUGGCGUAAUGGUAACGCGUCUCCCUCCUAAGGAGAAGACUGCGGGUUCGAGUCCCGGACGGACCG	≤ 0.5
GAUCCGUUGGCGUAAUGGUAACGCGUCUCACUCCUAAGGAGAAGACUGUGGGUUCGAGUCGCGUACGGAACG	≤ 0.5
GAUCAGUUGGCAUAAUGGUAACGCGUCUCCCUCCUAAGGAGAAGACUGCGGGUUCGAGUCCCGUACGGAACG	0.526
GAUCCGUUGGCGUAAUCGUAAGGCGUCUCCCUCCUAAGGCGAAGACUGCGGGUUCGAGUCCCGUACGGAACG	≤ 0.5
GAUCCCUUGGCGUAAUGGUAGCGCGUCUCCCCCCUAAGGAGAAGACUGCGGGUUCGAGGCCCGUAUGGACCG	≤ 0.5
GAUCUGUUGGCGUAAUGGUUACGCGUCUCCCUCCUAAAGAGAAGACUGCGGGUUCGAGUCCCGUACGGAACG	0.56
GAUCCGUUGGCGUAAUGGUAACGCGUCUACCUCCUAAGGAGACGACUGCGGGUUCGAGUCCCGUACGGAACG	≤ 0.5
GAUCCGUUGGCGUAAUGGUAACGCGUCUACCUCCUAAGGAGAAGUCUGCGGGUUCGAGUCCCGUACGCAACG	≤ 0.5
GAUCCGUUGGCGUAAUGGUAACACGUCUGCCUCCUAAGGAGAAGACUGCGGGUUCGAGUCCCGUACGGAUCG	0.541

Variant	yeast fitness
GAUCCCUUGGCGUAAUGGUAACGCGUCUCCCUCCUAAGGAGAAGACUGCGGGUUCGAGUCCCGUACGCAACG	≤ 0.5
GAUCCGUUGGCGUAAUGGUAACGCGUCUUCCUCCUAGGGAGAAGACUGCGGGUUCGAGUCCCGUACGGAACG	≤ 0.5
GAUCCGUUAGCGAAAUGGUAACGAGUCUCCCUCCUAAGGAGGAGACUGCGGGUUUGAGUCCCGUACGGACCG	≤ 0.5
GAUCCGUUGGCGUAAUCGUAACGCGUCUCCCUCCUAAGGAGAAGACUGCGGGUUCGAGUCCCGUACGGAACG	0.603
GAUCCGUUGGCUUAAUGGUAACACGUCUCCCUCCUUAGGAGAAGACUGCGGGUUCGACUUCCGUACGGAACG	≤ 0.5
GAUCCGUUGGCGUAAUGGUAACGCGUCUCACUCCUAAGGAGAAGACUGCGGGUUCGAGUCCCCUACGGAACG	≤ 0.5
GAUCCAUUGGGGUAAUGGUAACGCGUCUCCCUCCUAAGGAGAAGACUGUGGGUCCGACUCCCGUACGGAACG	≤ 0.5
GAUCCGUUGGCGUAAUGGUAAAGCGUCUCCCUCCUAAGGCGAAGAGUGCGGGUUCGAGAUGCGUACGGAACG	≤ 0.5
GAUCCGUUGGCGUAAUGGUAACGCGUCUCCCUCCUAAGGAGAAGACUGCGGGUUCGAGUCUCGUACGGACCG	0.585
GAUCCGUUGGCGUAAUGGUAACGGGUCUCCCUCCUAAGGAGAAGACUGCGGGUUCGAGUCCCGUACGGAACG	0.643
GAUCCGUUGGCGUAAUGGUAACGCGUAUCCCUCCUAAGGAGAAGACUGGGGGUUCGUGUCCCGUAUGGAACG	0.639
GAUCUGUGGGCGUAAUGGUGACGCGUCUCCCUCAUAAGGAGAAGACUGCGGGUUCGAGUCCCGUACGGAACG	≤ 0.5
GAUCCGUUGGCGUAAUGGUAACGCGUCUCCCUCCUAAGGAGAAGACUGCGGGUUCGAGUUCAGUACGGAACG	≤ 0.5
GAUCCGUUGGCAUAAUAGUGCCGCGUCUACCUCCUAAGGAGAAGACUGCGGGUUCGAGUCCCGUACGGUACG	≤ 0.5
GAUCCGUUGGCGUAAUGGUAACGCGUCUACCUCCUAAGGAGAAGUCUGCGGGUUCGAGCCCCGUACGGAACG	0.575
GAUCCGUUGGCGUAAUGGUAACGCGUCUCCCUCCUAAGGAGAAGACUGCGGGUUCGAGUGCCGUACGGAACG	0.666
GAUCCGUUGGCGUAAUGGUAACGCGUCUCCAUCCUAAGGAGAAGACUGCGGGUUCGGGUCCCGUACGGAACG	0.555
GAUCCGUUGGCGUAAUGGUAACGGGUCUCCCUCCUAAGGAGAAGACUGCGGGUUCGAGUCCCGUACGGAUCG	≤ 0.5
GAUCCGUUAGCGUAAUGGUAACGCGUCUCCCUCCUACGGAGCAGACUGCGGGUUCGAGUCCCGUACGAAACG	≤ 0.5
